Calls of active or inactive are those of the source. The calls are words filed in the database; no cut-off is given here.

What all share (assay type): functional, cell-based
Test [1] concerns MEL-JUSO. As to the kind of experiment: Cytotoxicity against human MEL-JUSO cells incubated for 2 hrs by cell titre blue viability assay.
Another test has as its system U2OS. As to the kind of experiment: Cytotoxicity against human U2OS cells incubated for 2 hrs by cell titre blue viability assay.
Test [2] concerns K562. The experiment in a line: Induction of DNA damage in human K562 cells assessed as DNA double strand break measured by constant gel field electrophoresis. The method in brief: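 Double-strand breaks resolved by constant-field gel electrophoresis and quantified as broken DNA relative to total DNA. Etoposide was the positive control. Mean ± SD of three independent experiments.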

The test system of test [3] is K562. The experiment in a line: Induction of DNA damage in human K562 cells assessed as increase in gammaH2AX at 1 to 5 uM for 2 hrs by Western blotting analysis. As to conditions: dose 1-5 µM. The method in brief: (§1)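 K562 cells treated 2 h with drug (10 μM; also 1 and 5 μM), washed and lysed directly in SDS sample buffer. Lysates separated by SDS-PAGE and blotted to PVDF. Probed for γH2AX (1:1000) with β-actin loading control and IRDye 800CW anti-mouse secondary; infrared imaging. γH2AX normalized to actin. Etoposide was the positive control. At 10 μM: mean ± SD of three independent experiments.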

Test [4] relates to K562. As to the kind of experiment: Induction of DNA damage in human K562 cells assessed as increase in gammaH2AX at 10 uM for 2 hrs by Western blotting analysis. The method, boiled down:
as §1

Test [5] concerns K562. As to the kind of experiment: Cytotoxicity against human K562 cells incubated for 2 hrs by cell titre blue viability assay. As to conditions: K562, 2 h. The method, boiled down: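 Viability read by CellTiter-Blue, normalized to untreated control and background-corrected. Media: K562 RPMI-1640, MelJuSo IMDM, U2OS DMEM, each with 8% FCS; 5% CO2, 37 °C.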
Test [6] has as its system MEL-JUSO. The experiment in a line: Effect of chromatin damage activity in human MEL-JUSO cells stably expressing PAGFPH2A assessed as histone eviction measured upto 60 mins measured by confocal microscopic analysis.

What is called IC50 is the concentration needed to halve the response being measured. A higher IC50 goes with weaker potency in that assay. In the case of `CC[C@]1(O)Cc2c(O)c3c(c(O)c2[C@@H](O[C@H]2C[C@H](N)[C@H](O)[C@H](C)O2)C1)C(=O)c1c(OC)cccc1C3=O`, the values for the IC50 in the test with MEL-JUSO [1], in the test with U2OS and in the test on K562 [5] were 372 nM, 237 nM and 42 nM, respectively. In addition, the result in the test with K562 [2], in the test on K562 [3] and in the test with K562 [4] was Active.

As for `COc1cccc2c1C(=O)c1c(O)c3c(c(O)c1C2=O)C[C@@](O)(C(=O)CO)C[C@@H]3O[C@H]1CC[C@H](O)[C@H](C)O1`, the IC50 with MEL-JUSO [1] worked out at 2430 nM; in the test with U2OS, 10000 nM; with K562 [5], 1620 nM. The result in the test on MEL-JUSO [6], with K562 [2], in the test with K562 [3] and in the test with K562 [4] was Active.

Take `CC(=O)[C@]1(O)Cc2c(O)c3c(c(O)c2[C@@H](O[C@H]2C[C@H](N)[C@H](O[C@H]4C[C@H](O)[C@H](O[C@H]5CCC(=O)[C@H](C)O5)[C@H](C)O4)[C@H](C)O2)C1)C(=O)c1ccccc1C3=O`: the IC50 in the test with MEL-JUSO [1] was 680 nM; in the test with U2OS, 376 nM; with K562 [5], 230 nM. The result with K562 [2], with K562 [3] and with K562 [4] was Active.

With `CC[C@@]1(O)C[C@H](O[C@H]2C[C@H](N(C)C)[C@H](O)[C@H](C)O2)c2c(O)c3c(c(O)c2[C@H]1C(=O)OC)C(=O)c1cccc(O)c1C3=O`, the half-inhibitory concentration (IC50) is 835 nM with MEL-JUSO [1], 1130 nM in the test with U2OS and 1100 nM in the test on K562 [5]. Moreover, the outcome with K562 [2], with K562 [3] and with K562 [4] was inactive.

`CC[C@@]1(O)C[C@H](O[C@H]2C[C@H](N(C)C)[C@H](O[C@H]3C[C@H](O)[C@H](O[C@H]4CCC(=O)[C@H](C)O4)[C@H](C)O3)[C@H](C)O2)c2c(cc3c(c2O)C(=O)c2c(O)cccc2C3=O)[C@H]1C(=O)OC` [ACLARUBICIN]: the IC50 in the test with MEL-JUSO [1] stood at 99 nM; in the test on U2OS it was 209 nM; in the test with K562 [5] it was 31 nM. For the same molecule, the outcome with K562 [2], in the test with K562 [3] and with K562 [4] was inactive.

Turning to `COc1cccc2c1C(=O)c1c(O)c3c(c(O)c1C2=O)C[C@@](O)(C(=O)CO)C[C@@H]3O[C@H]1C[C@H](O)[C@H](N)[C@H](C)O1`, the IC50 in the test on MEL-JUSO [1] came out at 998 nM; with U2OS it was 1120 nM; in the test with K562 [5], 381 nM. The result in the test with K562 [2], in the test on K562 [3] and in the test with K562 [4] was Active.

With `COc1cccc2c1C(=O)c1c(O)c3c(c(O)c1C2=O)C[C@@](O)(CCO)C[C@@H]3O[C@H]1C[C@H](N)[C@H](O)[C@H](C)O1` [13-DEOXYDOXORUBICIN], the IC50 in the test on MEL-JUSO [1] was 1150 nM; in the test on U2OS it was 891 nM; with K562 [5], 1790 nM. The result in the test on K562 [2], in the test on K562 [3] and in the test with K562 [4] was Active.

On to `COc1cccc2c1C(=O)c1c(O)c3c(c(O)c1C2=O)C[C@@](O)(C(C)=O)C[C@@H]3O[C@H]1C[C@H](N)[C@H](O)[C@H](C)O1` [DAUNORUBICIN], for which the IC50 was 286 nM in the test on MEL-JUSO [1] and 61 nM with U2OS.

`CC[C@@]1(O)C[C@H](O[C@H]2C[C@H](N)[C@H](O)[C@H](C)O2)c2c(O)c3c(c(O)c2[C@H]1C(=O)OC)C(=O)c1cccc(O)c1C3=O`: the IC50 is 4290 nM in the test with MEL-JUSO [1], 10000 nM with U2OS and 5320 nM with K562 [5]. Moreover, the result in the test with K562 [2], with K562 [3] and in the test with K562 [4] was Active.

Turning to `COc1cccc2c1C(=O)c1c(O)c3c(c(O)c1C2=O)C[C@@](O)(CCO)C[C@@H]3O[C@H]1C[C@H](N(C)C)[C@H](O)[C@H](C)O1`, the IC50 in the test on MEL-JUSO [1] stood at 2870 nM; in the test on U2OS, 4210 nM; in the test with K562 [5], 1620 nM. In addition, in the test on MEL-JUSO [6], the result was Active. For the same molecule, the outcome in the test on K562 [2], with K562 [3] and in the test on K562 [4] was inactive.

As to `COc1cccc2c1C(=O)c1c(O)c3c(c(O)c1C2=O)C[C@@](O)(C(=O)CO)C[C@@H]3O[C@H]1C[C@H](O)[C@H](N(C)C)[C@H](C)O1`, the results for the IC50 in the test with MEL-JUSO [1], in the test with U2OS and with K562 [5] were 433 nM, 285 nM and 129 nM, respectively. In the test on MEL-JUSO [6], the result was Active.

For the molecule `COc1cccc2c1C(=O)c1c(O)c3c(c(O)c1C2=O)C[C@@](O)(C(=O)CO)C[C@@H]3O[C@H]1C[C@H](O)[C@H](O)[C@H](C)O1` [HYDROXYRUBICIN], the figures for the IC50 in the test with MEL-JUSO [1], in the test on U2OS and in the test on K562 [5] were 1900 nM, 6790 nM and 856 nM, respectively. In addition, the outcome in the test with MEL-JUSO [6], in the test with K562 [2], in the test on K562 [3] and in the test on K562 [4] was Active.

As for `CC(=O)[C@]1(O)Cc2c(O)c3c(c(O)c2[C@@H](O[C@H]2C[C@H](N)[C@H](O)[C@H](C)O2)C1)C(=O)c1ccccc1C3=O` [IDARUBICIN], the IC50 amounted to 89 nM with MEL-JUSO [1] and 24 nM with U2OS.

For `CC[C@]1(O)Cc2c(O)c3c(c(O)c2[C@@H](O[C@H]2C[C@H](N(C)C)[C@H](O)[C@H](C)O2)C1)C(=O)c1c(OC)cccc1C3=O`, the 50% inhibitory concentration (IC50) with MEL-JUSO [1] stood at 1810 nM; in the test on U2OS it was 1360 nM; in the test on K562 [5], 1180 nM. Besides, the result in the test on MEL-JUSO [6] was Active. Besides, the outcome in the test on K562 [2], in the test on K562 [3] and in the test with K562 [4] was inactive.

Turning to `CC(=O)[C@]1(O)Cc2c(O)c3c(c(O)c2[C@@H](O[C@H]2C[C@H](N(C)C)[C@H](O[C@H]4C[C@H](O)[C@H](O[C@H]5CCC(=O)[C@H](C)O5)[C@H](C)O4)[C@H](C)O2)C1)C(=O)c1ccccc1C3=O`, the IC50 with MEL-JUSO [1] amounted to 8 nM; in the test with U2OS, 12 nM; in the test with K562 [5], 20 nM. In addition, the result in the test on K562 [2], in the test on K562 [3] and in the test with K562 [4] was inactive.

For the molecule `COc1cccc2c1C(=O)c1c(O)c3c(c(O)c1C2=O)C[C@@](O)(C(=O)CO)C[C@@H]3O[C@H]1C[C@H](N(C)C)[C@H](O[C@H]2C[C@H](O)[C@H](O[C@H]3CCC(=O)[C@H](C)O3)[C@H](C)O2)[C@H](C)O1` (single isomer, unassigned), the IC50 in the test on U2OS worked out at 11 nM; in the test on K562 [5], 19 nM. The result with MEL-JUSO [6] was Active. The result in the test with K562 [2], in the test with K562 [3] and with K562 [4] was inactive.

`COc1cccc2c1C(=O)c1c(O)c3c(c(O)c1C2=O)C[C@@](O)(C(=O)CO)C[C@@H]3O[C@H]1C[C@H](N2CCOCC2)[C@H](O)[C@H](C)O1`: the IC50 was found to be 51 nM in the test with MEL-JUSO [1], 77 nM in the test with U2OS and 64 nM with K562 [5]. Also, the outcome in the test on MEL-JUSO [6] was Active. The result in the test with K562 [2], in the test on K562 [3] and with K562 [4] was inactive.

As to `COc1cccc2c1C(=O)c1c(O)c3c(c(O)c1C2=O)C[C@@](O)(C(=O)CO)C[C@@H]3O[C@H]1C[C@H](N=[N+]=[N-])[C@H](O)[C@H](C)O1`, the IC50 was 1220 nM with MEL-JUSO [1], 10000 nM in the test with U2OS and 84 nM with K562 [5]. For the same molecule, the outcome in the test with MEL-JUSO [6], in the test with K562 [2], in the test with K562 [3] and with K562 [4] was Active.

As to `COc1cccc2c1C(=O)c1c(O)c3c(c(O)c1C2=O)C[C@@](O)(C(=O)CO)C[C@@H]3O[C@H]1C[C@H](N)[C@H](O)[C@H](C)O1` [DOXORUBICIN], the values for the IC50 in the test on MEL-JUSO [1] and in the test on U2OS were 523 nM and 339 nM, respectively. Also, the outcome in the test on MEL-JUSO [6] was Active.

Take `COc1cccc2c1C(=O)c1c(O)c3c(c(O)c1C2=O)C[C@@](O)(C(=O)CO)C[C@@H]3O[C@H]1C[C@H](N2CCCC2)[C@H](O)[C@H](C)O1`: the IC50 in the test on MEL-JUSO [1] amounted to 73 nM; with U2OS, 122 nM; in the test with K562 [5], 172 nM. The result with MEL-JUSO [6] was Active. Also, the result with K562 [2], in the test on K562 [3] and with K562 [4] was inactive.

As for `COc1cccc2c1C(=O)c1c(O)c3c(c(O)c1C2=O)C[C@@](O)(C(=O)CO)C[C@@H]3O[C@H]1C[C@H](N2CCCCC2)[C@H](O)[C@H](C)O1`, the values for the IC50 in the test with MEL-JUSO [1], in the test with U2OS and in the test with K562 [5] were 78 nM, 105 nM and 195 nM, respectively. In addition, the outcome in the test on MEL-JUSO [6] was Active. The outcome in the test with K562 [2], in the test with K562 [3] and in the test on K562 [4] was inactive.

`COc1cccc2c1C(=O)c1c(O)c3c(c(O)c1C2=O)C[C@@](O)(C(=O)CO)C[C@@H]3O[C@H]1C[C@H](N2CCC2)[C@H](O)[C@H](C)O1`: the IC50 turned out to be 297 nM with MEL-JUSO [1], 159 nM in the test on U2OS and 379 nM in the test on K562 [5]. Besides, the result in the test with MEL-JUSO [6] was Active. The outcome in the test on K562 [2], in the test with K562 [3] and in the test with K562 [4] was inactive.

The record behind these values is ChEMBL document CHEMBL5360645, “Re-Exploring the Anthracycline Chemical Space for Better Anti-Cancer Compounds” (J Med Chem, 2023).
